The text below walks through data of article PMC7854864 (Cell chemical biology, 2020).

As a reminder, the EC50 is the concentration needed to bring the measured effect to its halfway point.

Experiment [1] deals with pure human MYC C171Y mutant protein (Homo sapiens, UniProt P01106, C186Y). The experiment is described as follows: Gel-based ABPP with pure C171Y mutant MYC protein. To be noted: 50 μM, 2 h, 37°C. Type of experiment: binding. A digest of the protocol: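 Pure human wild-type and C171Y MYC (0.3 μg in 50 μl PBS) labelled directly with alkyne probe (50 μM) for 2 h at 37 °C. Rhodamine-azide (1 μM final) attached by CuAAC, 1 h at room temperature. Samples run on reducing SDS/PAGE (4–20% gels), fixed in acetic acid/ethanol, and imaged by in-gel rhodamine fluorescence; silver stain used for loading.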

In experiment [2] the target is endogenous c-MYC (Homo sapiens, UniProt P01106). Description: EN4-alkyne-4 enrichment of endogenous MYC in cells. Type of experiment: cell-based. To be noted: 231MFP cells, 50 μM, 4 h, in situ. A digest of the protocol:
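231MFP cells at 70% confluency exposed in situ to DMSO or 50 μM alkyne probe for 4 h. Cells lysed by sonication and lysates normalised to 3.2 mg/mL. Probe-labelled proteins conjugated by CuAAC and pulled down. c-MYC in the pulldown detected by blotting; input c-MYC and vinculin also shown. n=3 biological replicates, quantified.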

Experiment [3] relates to MYC transcriptional activity. The experiment is described as follows: MYC luciferase reporter assay in HEK293T cells. The conditions noted are these: for activity in MYC luciferase reporter assay: dose response, Table S4. Type of experiment: cell-based, human. The method in brief: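 HEK293T cells (DMEM, 10% FBS) seeded at 35,000/well and transfected with Lipofectamine 2000 (complexes formed 25 min at room temperature). Reporter: firefly luciferase driven by TATA box plus tandem E-box repeats; negative control lacked response elements. Cells treated with DMSO or test compound (50 μM screen, or dose series) for 24 h. Firefly and Renilla read; blank subtracted, Firefly:Renilla calculated per well, then normalised to vehicle. n=3.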
For orientation: A reporter such as luciferase makes a cellular process visible.

The subject of experiment [4] is parental MCF10A cells. The experiment is described as follows: Serum-free cell survival, parental MCF10A. Type of experiment: cell-based, human. The conditions noted are these: 48 h. The method in brief: (§1)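 MCF10A parental or MYC-overexpressing cells (maintained in DMEM/F12K with 5% horse serum, EGF, cholera toxin, insulin and hydrocortisone) seeded at 40,000/well and allowed to adhere overnight. Treated with DMSO or test compound in serum-free medium for 48 h. Fixed and stained with formalin/Hoechst 33342, then imaged. Survival normalised to the DMSO control of each line set to 1; unpaired two-tailed t-test.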

Experiment [5] concerns the target C171Y mutant MYC protein (with MAX) (Homo sapiens, UniProt P01106, C186Y). The experiment is described as follows: MYC/MAX in vitro DNA binding with C171Y mutant MYC. The experiment is classed as biochemical. The conditions noted are these: 50 μM. The method in brief:
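Plate-based assay adapted from a c-Myc transcription factor kit. Test compound (50 μM; diluted from 50 mM DMSO stock into dPBS) or DMSO pre-incubated with 0.2 μg pure full-length wild-type or C171Y MYC for 30 min at 37 °C. Then 0.2 μg MAX added and the mixture bound to wells coated with the E-box consensus sequence for 1 h. Bound complex detected with primary and secondary antibodies.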

For experiment [6], the system named is 231MFP breast tumor xenograft. The experiment is described as follows: 231MFP tumor xenograft study. The experiment is classed as in vivo. The conditions noted are these: 50 mg/kg ip once per day, started 14 days after implantation, SCID mice. The method in brief:
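Female C.B17 SCID mice (6–8 weeks) received 1 × 10⁶ 231MFP cells subcutaneously in the flank, suspended in serum-free medium. From 2 weeks after implantation, vehicle (18:1:1 PBS/ethanol/PEG40) or 50 mg/kg test compound was given ip once daily. Tumour size measured weekly by calipers; unpaired two-tailed t-test.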

The test system of experiment [7] is MYC transcriptional activity. Description: MYC luciferase reporter upon JUN knockdown. Type of experiment: cell-based, human. The conditions noted are these: HEK293T, siJUN, 24 h.
Experiment [8] has as its system MYC-transformed mammary epithelial MCF10A cells. The experiment is described as follows: Serum-free cell survival, MYC-expressing MCF10A. Type of experiment: cell-based, human. To be noted: 48 h. The method in brief: as §1
In experiment [9] the test system is C171Y FLAG-MYC. Description: MYC luciferase reporter in HEK293T cells expressing C171Y versus WT FLAG-MYC. Type of experiment: cell-based, human. To be noted: 50 μM, 24 h. A digest of the protocol:
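HEK293T cells seeded at 35,000/well and co-transfected with the MYC E-box luciferase reporter plus 1 μg/well FLAG-eGFP, FLAG-wild-type or FLAG-C171Y c-MYC plasmid (site-directed mutant), using Lipofectamine 2000 at 3:1 to DNA. Treated with DMSO or 50 μM test compound for 24 h. Blank-subtracted Firefly:Renilla expressed relative to DMSO set to 1; FLAG expression checked by Western blot.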

Experiment [10] addresses pure human c-JUN protein (Homo sapiens, UniProt P05412). Description: Gel-based ABPP with pure JUN protein. The conditions noted are these: Fig. S3b. The experiment is classed as binding. The method in brief: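 Recombinant pure human c-JUN (0.1 μg) was pretreated with DMSO or test compound in 25 μl PBS for 1 h at 37 °C. It was then labeled with 200 nM IA-rhodamine for 1 h at room temperature. Samples were denatured in reducing Laemmli buffer at 90 °C for 5 min, separated on 4–20% SDS/PAGE gels, fixed, and read by in-gel fluorescence.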

The subject of experiment [11] is CDK2, CDC25A and MYC protein levels. The experiment is described as follows: Western blotting of MYC transcriptional targets in 231MFP cells. Type of experiment: cell-based, human. To be noted: 50 μM, 36 h. The method in brief:
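231MFP cells treated with DMSO or 50 μM test compound for 36 h, with medium and treatment replenished at 24 h. CDK2, CDC25A and MYC levels measured by Western blot with vinculin as loading control. n=3 biological replicates; blots quantified; unpaired two-tailed t-test.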
In general terms: In western blotting, separated proteins are transferred to a membrane and probed.

Experiment [12] deals with MAX (Homo sapiens, UniProt P61244). The experiment is described as follows: Cellular thermal shift assay. The experiment is classed as cell-based. To be noted: 231MFP cells, 50 μM, 2 h. The method in brief: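 231MFP cells at 80% confluence treated with DMSO or 50 μM test compound for 120 min, then resuspended in PBS with protease inhibitors and compound or DMSO kept present. Aliquots heated 3 min at eight temperatures (37.0–58.0 °C), held 3 min at 25 °C, lysed by three liquid-nitrogen freeze-thaw cycles and spun 20,000 g, 20 min, 4 °C. Soluble MAX measured by Western blot with GAPDH as loading control; band intensity quantified.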

For experiment [13], the target named is MYC (Homo sapiens, UniProt P01106). Description: Cellular thermal shift assay. The conditions noted are these: 231MFP cells, 50 μM, 2 h. The experiment is classed as cell-based. The method in brief:
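231MFP cells (L15, 10% FBS, 37 °C, 0% CO2) at 80% confluence were exposed to test compound or DMSO at 50 μM for 120 min. They were then resuspended in PBS with protease inhibitors, still containing compound or DMSO, and heated for 3 min at eight temperatures (37.0–58.0 °C). After 3 min at 25 °C, cells were freeze-thaw lysed and spun at 20,000 g. Soluble c-MYC, MAX and GAPDH were measured by Western blot densitometry, relative to DMSO.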

Experiment [14] addresses pure human MYC protein (Homo sapiens, UniProt P01106). Description: Gel-based ABPP with pure MYC protein. Type of experiment: binding. To be noted: pre-incubation 30 min 37°C, then EN4-alkyne-2 50 μM 2 h. A digest of the protocol: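 Pure human full-length MYC (0.3 μg in 50 μl PBS) pre-treated with DMSO or test compound for 30 min at 37 °C, then labelled with alkyne probe (50 μM) for 2 h at 37 °C. Rhodamine-azide (1 μM final) attached by CuAAC, 1 h at room temperature. Samples heated at 90 °C for 5 min in reducing Laemmli buffer, run on 4–20% gels, fixed, and read by in-gel fluorescence; silver stain used for loading.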

Experiment [15] has as its system 231MFP breast cancer cells. The experiment is described as follows: 231MFP cell proliferation. The experiment is classed as cell-based, human. The conditions noted are these: 50 μM, daily treatment, 72 h. A digest of the protocol:
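231MFP cells (L15, 10% FBS, 37 °C, 0% CO2) seeded at 15,000/well in serum-containing L-15. Treated the next day with DMSO or test compound, with media and compound replaced daily for 72 h. Wells fixed and stained with 10% formalin plus Hoechst 33342 for 15 min at room temperature in the dark, washed and imaged. Reported as percent proliferation versus DMSO; unpaired two-tailed t-test.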

Experiment [16] relates to MIZ1 or ZBTB17. The experiment is described as follows: MIZ1/ZBTB17 level with EN4 treatment. The conditions noted are these: Fig. S3f. The experiment is classed as cell-based.
Experiment [17] has as its system MYC target genes. Description: RNA sequencing of EN4-treated 231MFP cells. The experiment is classed as cell-based, human. The conditions noted are these: 50 μM, 24 h. The method in brief: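 231MFP cells seeded in 6 cm dishes and treated with DMSO or 50 μM test compound for 24 h before RNA sequencing. Transcript changes reported as log₂ fold change of treated versus DMSO controls.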

Experiment [18] has as its target purified recombinant human MYC/MAX complex (Homo sapiens, UniProt P01106). The experiment is described as follows: MYC/MAX in vitro DNA binding to E-box consensus sequence. The experiment is classed as biochemical. The method in brief:
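Human full-length c-MYC (0.2 μg) was pre-incubated for 30 min at 37 °C with DMSO or test compound diluted from 50 mM DMSO stock into dPBS. MAX (0.2 μg) was then added, and the mixture was transferred to wells coated with the E-box consensus sequence for 1 h binding. Bound complex was detected with primary and secondary antibodies following a commercial transcription-factor kit protocol. IC50 was derived from the dose-response.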

A value given as a limit tells only on which side of the number the result lay.

purified recombinant human MYC/MAX complex, sequence (P01106 16-454, one chain of several): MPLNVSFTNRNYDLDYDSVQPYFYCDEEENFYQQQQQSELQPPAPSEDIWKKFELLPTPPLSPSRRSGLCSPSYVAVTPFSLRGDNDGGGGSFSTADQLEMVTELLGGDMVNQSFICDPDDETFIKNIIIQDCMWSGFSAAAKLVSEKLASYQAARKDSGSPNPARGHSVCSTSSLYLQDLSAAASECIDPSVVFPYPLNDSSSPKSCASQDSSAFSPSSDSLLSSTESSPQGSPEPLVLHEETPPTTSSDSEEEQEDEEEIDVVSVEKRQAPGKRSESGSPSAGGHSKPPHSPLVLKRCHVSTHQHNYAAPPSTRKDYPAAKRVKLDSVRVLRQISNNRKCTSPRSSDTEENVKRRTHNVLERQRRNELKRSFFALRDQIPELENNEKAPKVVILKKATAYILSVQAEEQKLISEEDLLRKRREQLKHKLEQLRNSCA
C171Y mutant MYC protein (with MAX), sequence (P01106 16-454 C186Y): as the sequence (P01106 16-454, one chain of several) above, with C171Y counted along it
pure human MYC C171Y mutant protein, sequence (P01106 16-454 C186Y): as the sequence (P01106 16-454, one chain of several) above, with C171Y counted along it
MAX, sequence (P01106 16-454 partner limits assumed): as the sequence (P01106 16-454, one chain of several) above
MAX, sequence (P61244 whole entry): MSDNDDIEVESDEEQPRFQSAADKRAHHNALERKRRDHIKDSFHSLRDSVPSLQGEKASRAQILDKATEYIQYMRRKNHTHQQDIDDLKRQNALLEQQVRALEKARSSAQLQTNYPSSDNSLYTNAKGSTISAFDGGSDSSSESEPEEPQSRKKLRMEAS
endogenous c-MYC, sequence (P01106 16-454): as the sequence (P01106 16-454, one chain of several) above
MYC, sequence (P01106 16-454): as the sequence (P01106 16-454, one chain of several) above
pure human MYC protein, sequence (P01106 16-454): as the sequence (P01106 16-454, one chain of several) above
pure human c-JUN protein, sequence (P05412 whole entry): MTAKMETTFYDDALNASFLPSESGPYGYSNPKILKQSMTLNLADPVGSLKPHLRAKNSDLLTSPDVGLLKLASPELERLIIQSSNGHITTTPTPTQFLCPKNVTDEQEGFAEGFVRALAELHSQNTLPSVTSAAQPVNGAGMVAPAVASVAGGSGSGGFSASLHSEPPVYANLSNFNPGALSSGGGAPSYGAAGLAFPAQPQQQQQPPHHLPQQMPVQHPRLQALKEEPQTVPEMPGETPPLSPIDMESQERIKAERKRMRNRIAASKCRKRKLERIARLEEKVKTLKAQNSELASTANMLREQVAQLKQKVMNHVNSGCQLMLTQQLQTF

As to `C#CCOc1ccc(NC(=O)c2ccc(CNC(=O)C=C)cc2)c(Oc2ccc(OCC)cc2)c1` [EN4-alkyne-2, 4-(acrylamidomethyl)-N-(2-(4-ethoxyphenoxy)-4-(prop-2-yn-1-yloxy)phenyl) benzamide], the “probe labeling of C171Y mutant MYC compared to wild-type” value in [1] is recorded as “labeling was not observed”.
For the compound `C#Cc1ccc(Oc2ccc(OCC)cc2)c(NC(=O)c2ccc(CNC(=O)C=C)cc2)c1` [EN4-alkyne-4, 4-(acrylamidomethyl)-N-(2-(4-ethoxyphenoxy)-5-ethynylphenyl)benzamide], the “enrichment of endogenous c-MYC versus vehicle” value in [2] is on record as “significantly enriched endogenous c-MYC”. The EC50 in [3] (Homo sapiens, HEK-293T, read-out: EC50 in MYC luciferase reporter assay) worked out at 1400 nM.
Regarding `C=CC(=O)NCc1ccc(C(=O)Nc2ccccc2Oc2ccc(OCC)cc2)cc1` [EN4], the “cell survival of parental MCF10A cells” value in experiment [4] was “but not parental MCF10A cells”. For the same compound, the “inhibition of MYC/MAX DNA binding with C171Y mutant compared to wild-type MYC” value in [5] was “significantly attenuated”. In addition, the “tumor growth in vivo” value in experiment [6] was “significantly attenuated tumor growth”. The “inhibition of MYC luciferase reporter activity upon JUN knockdown compared to control cells” value in experiment [7] is “comparable inhibitory effects”. In addition, the “cell survival of MYC-transformed MCF10A cells” value in experiment [8] is “impaired the cell survival”. Moreover, the “MYC inhibitory effect in cells expressing C171Y FLAG-MYC compared to WT FLAG-MYC” value in experiment [9] is recorded as “significantly attenuated”. Also, in [10], the “competition against IA-rhodamine labeling of pure JUN” value is given as “competition of EN4 against labeling of pure JUN protein”. In [11], the MYC protein levels entry is listed as “substantially reduced”; the “protein levels of CDK2 and CDC25A” value is “significantly lowered”. In addition, in [12], the MAX thermal stability entry was “reduced the thermal stability”. The MYC thermal stability result in experiment [13] is listed as “significantly reduced MYC thermal stability”. Besides, the “competition of EN4-alkyne-2 labeling of pure MYC” value in [14] was “displaced the labeling of EN4-alkyne-2”. Further, the inhibition of proliferation in experiment [15] is > 90%. The “level of MYC binding partner MIZ1 or ZBTB17” value in experiment [16] is “upregulation”. In [17], the “expression of direct MYC target genes and MYC-regulated gene targets” value is on record as “significantly downregulated”. The “inhibition of MYC transcriptional activity in covalent ligand screen” value in experiment [3] (50 μM, 24 h, HEK293T, Fig. 1b) is on record as “strongest inhibition”. For the same compound, the IC50 in experiment [18] (read-out: 50 % inhibitory concentration (IC50) for MYC/MAX binding to the E-box response element DNA consensus sequence, dose-response, Fig. 1d, pre-incubated with MYC 30 min before MAX) was 6.7 µM.
With `CCOc1ccc(Oc2ccccc2NC(=O)c2ccc(CNC(=O)CCl)cc2)cc1` [EN4–3, 4-((2-chloroacetamido)methyl)-N-(2-(4-ethoxyphenoxy)phenyl)benzamide], the “activity in MYC luciferase reporter assay” value in [3] (HEK293T) is listed as “loss of activity”.
As for `CCOc1ccc(Oc2ccccc2NC(=O)c2ccc(CNC(=O)/C=C/C(F)(F)F)cc2)cc1` [EN4–6, (E)-N-(2-(4-ethoxyphenoxy)phenyl)-4-((4,4,4-trifluorobut-2-enamido)methyl) benzamide], in experiment [3] (HEK293T), the “activity in MYC luciferase reporter assay” value is “loss of activity”.
As to `CCOc1ccc(Oc2ccccc2NC(=O)c2ccc(CNC(=O)CC)cc2)cc1` [EN4–18, N-(2-(4-ethoxyphenoxy)phenyl)-4-(propionamidomethyl)benzamide], the “activity in MYC luciferase reporter assay” value in [3] (HEK293T) was “inhibited MYC luciferase reporter activity”. Moreover, the “inhibition of MYC/MAX DNA binding in vitro” value in experiment [18] (Fig. S4) is listed as “significantly inhibits MYC/MAX DNA binding”.
